# NS3 helicase inh: HCV NS3 helicase inhibition. NS3 helicase DNA unwinding, Cy5 molecular beacon fluorescence. inhibition, % at 10.9 µM. 290,000 compounds, 0.56% hits. AID 1800;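 active means inhibition above the mean of all tested compounds plus 3 SD, set per campaign, cut at about 35% in these data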;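 further: 0% = DMSO wells and 100% = thioflavine S control wells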
#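 Assay system – hepatitis C virus NS3 helicase domain fragment enzyme · Buffer or medium – MOPS pH 6.5, MgCl2, DTT, Tween20, BSA · Reagent – Cy5/quencher beacon DNA duplex and ATP to start · Compound – single 10.9 µM dose · Timing – 1 h at 25 °C · Technique – Cy5 beacon fluorescence read at start and 1 h · Measure – % inhibition of unwinding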
# EBNA-1 inhibitor: blocks EBNA-1 binding to DNA | EBNA-1 DNA binding, fluorescence polarization | inhibition, % at 14.8 µM | 300,000 compounds, 0.34% hits | AID 1950; in the data active means inhibition above about 28%
# CTSL1 counter: blocks F. hepatica cathepsin L1 in PFM18AAP counter-screen | recombinant F. hepatica cathepsin L1, Z-Leu-Arg-MCA fluorescence | inhibition, % at 5.96 µM | 300,000 compounds, 0.49% hits | AID 1906;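 active means inhibition above the mean of all tested compounds plus 3 SD, set per screening campaign, cut at about 17% in these data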;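 further: 0% = plate median of test compound wells and 100% = 1 µM Z-Phe-Ala-diazomethylketone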
# ZTA counter: counter-screen for EBNA-1 inhibitors: inhibitors of Epstein-Barr virus ZTA | P03206 | ZTA-DNA binding, fluorescence polarization | inhibition, % at 11 µM | 320,000 compounds, 0.15% hits | AID 2234; in the data active means inhibition above about 33%
# Target sequence (P03206 whole entry, looked up): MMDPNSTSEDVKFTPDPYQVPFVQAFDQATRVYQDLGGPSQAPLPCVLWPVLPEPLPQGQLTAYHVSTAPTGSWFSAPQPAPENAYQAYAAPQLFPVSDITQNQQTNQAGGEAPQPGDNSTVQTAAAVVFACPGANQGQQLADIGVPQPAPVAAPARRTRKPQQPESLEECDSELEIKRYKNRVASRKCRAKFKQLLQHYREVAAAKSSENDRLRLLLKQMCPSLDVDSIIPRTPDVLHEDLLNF
# NS3 hel confirm: confirmation of Hepatitis C virus NS3 helicase inhibitors; NS3 helicase DNA unwinding, Cy5 molecular beacon fluorescence; shares compounds with NS3 helicase inh; inhibition, % at 10.9 µM; 1,600 compounds, 31% hits;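 active means inhibition above the mean of all tested compounds plus 3 SD, cutoff set per campaign, cut at about 36% in these data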
# DNA FID counter: intercalator displacement, NS3 helicase counter-screen; inhibition, % at 7.9 µM; AID 1945; shares compounds with NS3 helicase inh; 1,600 compounds, 4% hits; DNA fluorescent intercalator displacement, fluorescence; in the data active means inhibition above about 37%;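 further: 0% = vehicle and 100% = reference compound; higher means more displacement of ethidium bromide from the DNA hairpin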
# DNA FID DR: DNA intercalator displacement in dose response. shares compounds with NS3 helicase inh. fluorescent intercalator displacement from DNA, fluorescence. IC50, µM. 120 tested, under 10 active. AID 2172; call rule not given here
# * hit, by the source's call; nt = not tested or not shown. The list is not random: actives were taken first. Their share in the collection is about 1.4%.
SMILES,NS3 helicase inh,EBNA-1 inhibitor,CTSL1 counter,ZTA counter,NS3 hel confirm,DNA FID counter,others
COCCNC(=O)c1c[nH]n2c(=O)cc(C3CCN(C(=O)OC(C)(C)C)CC3)nc12,41.3*,-5.1,-1.6,-3.4,-8.1,-27.0,
Cc1ccc(-c2noc(CCC(=O)NCC3CCCO3)n2)cc1 (centres undefined),2.4,-2.2,5.0,-10.1,nt,nt,
O=C(O)c1ccccc1C(=O)c1ccc(-c2ccccc2)cc1,42.3*,22.1,1.7,16.1,-20.0,-11.8,
Cc1ccc2c(c1)NC(C(C)(C)C)CO2 (centres undefined),85.1*,-4.5,-3.2,-15.3,-2.5,15.4,
O=C(Cn1cnc2ccccc2c1=O)NCCC(=O)N1CCN(Cc2ccccc2)CC1,38.3*,7.3,1.3,6.2,-18.9,-5.1,
CCSc1nc2sc3c(c2c(=O)n1-c1ccc(OC)cc1)CCN(C)C3,-13.5,-13.6,-0.2,10.4,nt,nt,
CC1CCc2sc3nc(NCc4ccco4)n4ncnc4c3c2C1 (centres undefined),38.8*,1.8,6.9,4.9,-13.1,6.9,
CCCCc1cc(=O)oc2c3c(cc(OCC(=O)N4CCC[C@H]4C(=O)O)c12)OC(C)(C)CC3,8.9,-3.5,1.2,7.4,nt,nt,
CNc1ccc(Br)cc(C(=O)/C=C/c2ccc(Cl)cc2Cl)c1=O,38.5*,-7.4,2.1,6.5,74.3*,13.8,DNA FID DR=>79.4
COc1cc(OC)c(C2CC(=O)N3CN(C)CSC3=C2C#N)cc1OC (centres undefined),2.5,17.5,1.4,10.4,nt,nt,
N=C1/C(=C\c2ccc(-c3cccc(Cl)c3)o2)C(=O)N=C2SC=C(c3ccccc3)N12,46.1*,13.4,-9.5,-2.4,79.5*,17.1,
O=C(/C=C/c1ccc([N+](=O)[O-])cc1)NCc1ccccn1,-3.7,12.5,4.8,-2.1,nt,nt,
O=C(COC(=O)c1ccc([N+](=O)[O-])s1)NCCc1ccccc1,nt,nt,nt,6.6,nt,nt,
Cc1ccc(CCN2CC(C(=O)NCCCN(C)Cc3ccccc3)CC2=O)cc1 (centres undefined),1.1,5.7,-1.9,7.1,nt,nt,
COc1ccc(NC(=O)Nc2ccc(C(=O)N3CCOCC3)cc2)cc1OC,-2.1,8.3,-3.1,7.6,nt,nt,
Fc1ccccc1/C=N/n1c(COc2ccccc2)n[nH]c1=S,49.7*,-1.8,1.9,10.7,8.8,-11.9,
Cc1nnc(-c2ccco2)c2cn(-c3cccc(Br)c3)nc12,39.0*,-0.2,4.2,3.6,3.7,8.9,
CNc1ccc(Br)cc(C(=O)/C=C/c2cccc(OC)c2)c1=O,43.5*,9.8,-0.8,0.2,53.5*,14.7,DNA FID DR=>79.4
O=C(CSc1ccccc1Cl)N1CCOCC1,8.8,17.6,-1.7,10.8,nt,nt,
CCOc1cc(/C=C2\SC(=Nc3ccc(CC)cc3)NC2=O)ccc1OCC(=O)O,45.8*,5.0,-0.4,19.0,69.1*,6.5,
O=C(c1cc2cc(Cl)ccc2oc1=O)N1CCCCCCC1,-0.3,-10.1,-1.0,10.2,nt,nt,
Cc1ccc(S(=O)(=O)N(C)CC(=O)N2CCN(c3ccccn3)CC2)cc1,-1.2,5.4,-3.0,9.0,nt,nt,
O=[N+]([O-])c1c(Nc2ccccc2O)cc(Cl)c2nonc12,37.6*,nt,nt,nt,-22.9,17.2,
CSC[C@@H]1NC(=S)N(c2ccc(C)cc2)C1=O,36.4*,15.1,-0.3,-12.6,-12.0,16.9,
CCn1c(/C=C/c2ccc(O)cc2)nc2ccccc2c1=O,-9.3,13.9,2.4,5.3,nt,nt,
SMILES,NS3 helicase inh,EBNA-1 inhibitor,CTSL1 counter,ZTA counter,NS3 hel confirm,DNA FID counter,others
CCCCCCOc1ccc(C(=O)O)cc1C#N,37.7*,14.1,3.3,0.2,16.1,-8.2,
Cc1cc([N+](=O)[O-])ccc1NC(=O)c1ccco1,-2.1,1.5,-0.7,-17.6,nt,nt,
COc1cc(SSc2cc(OC)cc([N+](=O)[O-])c2N)c(N)c([N+](=O)[O-])c1,28.7,-12.8,-5.1,-16.9,6.8,14.9,
CN(C)C(=O)C(OC(=O)c1ccc2ccccc2n1)c1ccccc1 (centres undefined),0.1,3.2,-8.3,9.1,nt,nt,
CCCc1cc(=O)[nH]c(SCC(=O)c2c(N)n(C3CC3)c(=O)[nH]c2=O)n1,nt,nt,nt,16.3,nt,nt,
CCOc1ccc(N2CC(C(=O)Nc3ccc(OC)c(S(=O)(=O)N4CCCCC4)c3)CC2=O)cc1 (centres undefined),3.5,6.1,-2.4,3.9,nt,nt,

# High-throughput results as filed in PubChem.
